ChEMBL document CHEMBL3826914, “Selective photodepletion of malignant T cells in extracorporeal photopheresis with selenorhodamine photosensitizers” (Bioorg Med Chem, 2016)
Calls of active or inactive are those of the source. No cut-off for these calls is given here.

Columns and labels:
[1] = test system: HuT78; experiment: Phototoxicity against human HUT78 cells assessed as reduction in cell viability preincubated for 1 hr in dark at 5 x 10^-8M before exposure to 0.5 to 2 J/cm2 irradiation after 48 hrs by MTT assay; type: functional, cell-based
In short: (§1)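 HUT-78 cells in RPMI 1640 with 10% FBS, 1% HEPES and 1% penicillin-streptomycin were plated at 7.5×10^4 per well and grown 24 h. Dye was added to final 5×10^-8 to 5×10^-7 M, then 1 h in the dark. Plates were kept dark or irradiated with a 633 ± 2 nm dye laser at ~3.2 mW cm^-2 to 0.5, 1.0 or 2.0 J cm^-2. Medium was replaced, 48 h at 37 °C, then MTT read at 570 nm. Triplicate runs; EC50/LD50 by sigmoidal variable-slope fit.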

[2] = Drug extrusion in SEB-stimulated human CD25 positive cells assessed as mean fluorescence intensity at 5 x 10^-8 M preincubated for 20 mins followed by growth in photosensitizer-free media for 30 mins by flow cytometric analysis relative to control; conditions: 0.5 h, 0.05 µM
[3] = Drug extrusion in SEB-stimulated human CD25 negative cells assessed as mean fluorescence intensity at 5 x 10^-8 M preincubated for 20 mins followed by growth in photosensitizer-free media for 30 mins by flow cytometric analysis relative to control; conditions: 0.5 h, 0.05 µM
[4] = test system: ABCB1; experiment: Passive permeability in dog MDCK2-MDR1 cells expressing ABCB1 at 5 uM after 30 mins in presence of compound 15 by LC-MS/MS analysis; type: ADME, cell-based, Canis lupus familiaris, MDCK-II; conditions: MDCK-MDR1, with compound 15 (concentration not stated), read-out: permeability
In short: (§2)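 MDR1-transfected MDCKII cells (passage 16–42) were seeded at 50,000 cells cm^-2 on Transwell filters and used on day 6. Monolayers were rinsed in DPBS with 10^-2 M HEPES, pH 7.4, at 37 °C. They were preincubated 30 min in 4.3 mg/mL BSA/DPBSH with or without 5×10^-6 M P-gp inhibitor. 5 μM dye was added apically or basolaterally and samples taken after 1 h at 37 °C with nutation. Quantitation was by LC-MS/MS; P_passive is the mean of P_AB and P_BA under full inhibition. Mean ± SD.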

[5] = test system: ABCB1; experiment: Permeability from apical to basolateral side in dog MDCK2-MDR1 cells expressing ABCB1 at 5 uM after 30 mins in absence of compound 15 by LC-MS/MS analysis; type: ADME, cell-based, Canis lupus familiaris, MDCK-II; conditions: MDCK-MDR1, read-out: permeability; in short: as §2
[6] = Phototoxicity human CD4 positive cells co-cultured with GFP expressing human HUT78 cells assessed as cell survival at 7.5 x 10^-8 M preincubated 20 mins in photosensitizer media followed by growth in photosensitizer-free media for 30 mins measured 18 hrs after exposure to 5 J/cm2 irradiation by FACS analysis; type: cell-based; conditions: read-out: Survival
In short: (§3)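 Non-stimulated PBMCs from healthy donors (Ficoll-separated) were mixed 5:1 with GFP-transfected, sorted (>98%) HUT-78 cells. Cells took up 7.5×10^-8 M photosensitizer for 20 min, then spent 30 min in dye-free medium. They were exposed to 5 J cm^-2 light (600 nm LED) with rotation at 180 rpm. Survival was gated by FACS (GFP, CD3, CD4, CD8) 18 h later versus non-irradiated controls. Triplicate; mean ± SEM.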

[7] = Phototoxicity human CD3 positive cells co-cultured with GFP expressing human HUT78 cells assessed as cell survival at 7.5 x 10^-8 M preincubated 20 mins in photosensitizer media followed by growth in photosensitizer-free media for 30 mins measured 18 hrs after exposure to 5 J/cm2 irradiation by FACS analysis; type: cell-based; conditions: read-out: Survival; in short: as §3
[8] = test system: ABCB1; experiment: Permeability from apical to basolateral side in dog MDCK2-MDR1 cells expressing ABCB1 at 5 uM after 30 mins in presence of compound 15 by LC-MS/MS analysis; type: ADME, cell-based, Canis lupus familiaris, MDCK-II; conditions: MDCK-MDR1, with compound 15 (concentration not stated), read-out: permeability; in short: as §2
[9] = test system: HuT78; experiment: Phototoxicity in GFP expressing human HUT78 cells co-cultured with human PBMC cells assessed as cell survival at 7.5 x 10^-8 M preincubated 20 mins in photosensitizer media followed by growth in photosensitizer-free media for 30 mins measured 18 hrs after exposure to 5 J/cm2 irradiation by FACS analysis; type: functional; conditions: HuT78, light or radiation study, read-out: Survival; in short: as §3
[10] = test system: HuT78; experiment: Phototoxicity against human HUT78 cells assessed as reduction in cell viability preincubated for 1 hr in dark before exposure to 1 J/cm2 irradiation after 48 hrs by MTT assay; type: functional, cell-based; conditions: for EC50: HuT78, light or radiation study; in short: as §1
[11] = test system: ABCB1; experiment: Permeability from basolateral to apical side in dog MDCK2-MDR1 cells expressing ABCB1 at 5 uM after 30 mins in absence of compound 15 by LC-MS/MS analysis; type: ADME, cell-based, Canis lupus familiaris, MDCK-II; conditions: MDCK-MDR1, read-out: permeability; in short: as §2
[12] = test system: HuT78; experiment: Drug uptake in GFP expressing human HUT78 cells co-cultured with non-stimulated human PBMC cells assessed as change in mean fluorescence intensity at 7.5 x 10^-8 M after 20 mins followed by growth in photosensitizer-free media for 30 mins by flow cytometric analysis relative to control; type: cell-based; conditions: hut78, 0.5 h, 0.075 µM
[13] = Drug uptake in human HUT78 cell mitochondria by MTG-based bright field microscopic analysis; type: ADME
In short: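 HUT-78 cells (5×10^5 in 0.5 mL medium) were incubated 15 min with 2×10^-7 M dye together with 5×10^-7 M MitoTracker Green. They were centrifuged and analysed by ImageStream imaging flow cytometry, with MTG excited at 488 nm (480–560 nm channel) and dye excited at 561 nm (642–745 nm channel). Colocalisation was given as the bright detail similarity score, mean ± SD over cells.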

[14] = test system: HuT78; conditions: human, hut78, 0.5 h, 0.075 µM
[15] = test system: ABCB1; experiment: Permeability from basolateral to apical side in dog MDCK2-MDR1 cells expressing ABCB1 at 5 uM after 30 mins in presence of compound 15 by LC-MS/MS analysis; type: ADME, cell-based, Canis lupus familiaris, MDCK-II; conditions: MDCK-MDR1, with compound 15 (concentration not stated), read-out: permeability; in short: as §2
[16] = test system: HuT78; conditions: human, hut78, 0.5 h, 0.075 µM; remark: listed apart in the source
[17] = Dark toxicity against human HUT78 cells assessed as reduction in cell viability preincubated for 1 hr in dark after 48 hrs by MTT assay; type: cell-based; conditions: read-out: LD50; in short: as §1
[18] = Drug extrusion in SEB-stimulated human CD25 negative cells assessed as change in mean fluorescence intensity at 5 x 10^-8 M preincubated for 20 mins followed by growth in photosensitizer-free media for 30 mins by flow cytometric analysis relative to control; conditions: 0.5 h, 0.05 µM
[19] = Drug extrusion in human CD8 positive cells assessed as change in mean fluorescence intensity at 5 x 10^-8 M preincubated for 20 mins followed by growth in photosensitizer-free media for 30 mins by flow cytometric analysis relative to control; type: cell-based; conditions: 0.5 h, 0.05 µM
[20] = Drug extrusion in human CD4 positive cells assessed as change in mean fluorescence intensity at 5 x 10^-8 M preincubated for 20 mins followed by growth in photosensitizer-free media for 30 mins by flow cytometric analysis relative to control; type: cell-based; conditions: 0.5 h, 0.05 µM
[21] = Phototoxicity human CD8 positive cells co-cultured with GFP expressing human HUT78 cells assessed as cell survival at 7.5 x 10^-8 M preincubated 20 mins in photosensitizer media followed by growth in photosensitizer-free media for 30 mins measured 18 hrs after exposure to 5 J/cm2 irradiation by FACS analysis; type: cell-based; conditions: read-out: Survival; in short: as §3
[22] = Drug uptake in SEB-stimulated human CD25 negative cells assessed as mean fluorescence intensity at 5 x 10^-8 M preincubated for 20 mins followed by growth in photosensitizer-free media for 30 mins by flow cytometric analysis relative to control; conditions: 0.5 h, 0.05 µM
[23] = Drug uptake in SEB-stimulated human CD25 positive cells assessed as mean fluorescence intensity at 5 x 10^-8 M preincubated for 20 mins followed by growth in photosensitizer-free media for 30 mins by flow cytometric analysis relative to control; conditions: 0.5 h, 0.05 µM
[24] = Drug extrusion in human CD3 positive cells assessed as change in mean fluorescence intensity at 5 x 10^-8 M preincubated for 20 mins followed by growth in photosensitizer-free media for 30 mins by flow cytometric analysis relative to control; type: cell-based; conditions: 0.5 h, 0.05 µM
[25] = Drug extrusion in SEB-stimulated human CD25 positive cells assessed as change in mean fluorescence intensity at 5 x 10^-8 M preincubated for 20 mins followed by growth in photosensitizer-free media for 30 mins by flow cytometric analysis relative to control; conditions: 0.5 h, 0.05 µM

S=C(c1ccc(C2=c3cc4c5c(c3[Se]c3c2cc2c6c3CCCN6CCC2)CCC[N+]=5CCC4)s1)N1CCCCC1.[Cl-]
Activity [1]: Active | Flu intensity [2]: 69000 a.u. | Flu intensity [3]: 16600 a.u. | Papp at 0.5 h, 5 µM [4]: < 0.1 ×10⁻⁶ cm/s | Papp A→B at 0.5 h, 5 µM [5]: 0.03 ×10⁻⁶ cm/s | viability at 18 h, 0.075 µM [6]: 1.5% | viability at 18 h, 0.075 µM [7]: 5.8% | Papp A→B at 0.5 h, 5 µM [8]: 0.051 ×10⁻⁶ cm/s | viability at 0.075 µM [9]: 0% | Activity [10]: Dose-dependent effect | EC50 [10]: 35 nM | Papp B→A at 0.5 h, 5 µM [11]: 1.8 ×10⁻⁶ cm/s | Activity [12]: 28.1% | Drug uptake [13]: Active | Flu intensity [14]: 81000 a.u. | Papp B→A at 0.5 h, 5 µM [15]: 0.057 ×10⁻⁶ cm/s | Flu intensity [16]: 66000 a.u. | CC50 at 48 h [17]: 1080 nM | Activity [18]: 35.2% | Activity [19]: 59.2% | Activity [20]: 36.1% | viability at 18 h, 0.075 µM [21]: 11.3% | Flu intensity [22]: 25500 a.u. | Flu intensity [23]: 83300 a.u. | Activity [24]: 33.1% | Activity [25]: 16.8%

O=C(c1ccc(C2=c3cc4c5c(c3[Se]c3c2cc2c6c3CCCN6CCC2)CCC[N+]=5CCC4)s1)N1CCCCC1.[Cl-]
Activity [1]: Active | Flu intensity [2]: 4500 a.u. | Flu intensity [3]: 580 a.u. | Papp at 0.5 h, 5 µM [4]: 0.2 ×10⁻⁶ cm/s | Papp A→B at 0.5 h, 5 µM [5]: 0.21 ×10⁻⁶ cm/s | viability at 18 h, 0.075 µM [6]: 63.3% | viability at 18 h, 0.075 µM [7]: 62.1% | Papp A→B at 0.5 h, 5 µM [8]: 0.024 ×10⁻⁶ cm/s | viability at 0.075 µM [9]: 3.9% | Activity [10]: Dose-dependent effect | EC50 [10]: 70 nM | Papp B→A at 0.5 h, 5 µM [11]: 7.8 ×10⁻⁶ cm/s | Activity [12]: 55.7% | Drug uptake [13]: Active | Flu intensity [14]: 6800 a.u. | Papp B→A at 0.5 h, 5 µM [15]: 0.48 ×10⁻⁶ cm/s | Flu intensity [16]: 4500 a.u. | CC50 at 48 h [17]: 730 nM | Activity [18]: 59.8% | Activity [19]: 69% | Activity [20]: 59.1% | viability at 18 h, 0.075 µM [21]: 78% | Flu intensity [22]: 1450 a.u. | Flu intensity [23]: 7510 a.u. | Activity [24]: 54.6% | Activity [25]: 39.9%
